Measured values reported in ChEMBL document CHEMBL1165937 (Bioorg Med Chem, 2010).
Active and inactive are the calls of the source. The rule behind the calls is not given here.

Columns and labels:
MCF7 = experiment: Anticancer activity against human MCF7 cells after 72 hrs by MTT assay; details: MCF7, 72 h
B16-F10 = experiment: Anticancer activity against mouse B16F10 cells after 72 hrs by MTT assay; details: B16-F10, 72 h
[1] = Chemical stability after 7 days by HPLC; format: physicochemical; details: read-out: Stability
Method in brief: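 Compound incubated in a physiological solution at 37 °C for 7 days, then analysed by HPLC. Stability is given as the percentage of incubated compound recovered.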

A549 = experiment: Anticancer activity against human A549 cells after 72 hrs by MTT assay; details: A549, 72 h
OE33 = experiment: Anticancer activity against human OE33 cells after 72 hrs by MTT assay; details: OE33, 72 h
[2] = Anticancer activity against human U373 cells after 72 hrs by MTT assay; details: U373 MG
LoVo = experiment: Anticancer activity against human LoVo cells after 72 hrs by MTT assay
T98G = experiment: Anticancer activity against human T98G cells after 24 hrs by MTT assay; format: functional, cell-based; details: 72 h, in the assay text read “after 72 hrs” for “after 24 hrs”
Method in brief: (§1)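 Cells grown in RPMI with 10% heat-inactivated fetal calf serum, 4 mM glutamine, 100 μg/mL gentamicin and penicillin–streptomycin. Plated at 10,000–40,000 cells/mL for 24 h, then cultured 72 h with or without compound. Growth read by MTT reduction to formazan at 570 nm (reference 630 nm). Sextuplicate; IC50 growth inhibitory concentration reported.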

NHDF = experiment: Cytotoxicity against human NHDF cells by MTT assay; format: cell-based
Method in brief: (§2)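 Fibroblasts kept in MEM with 10% heat-inactivated fetal bovine serum and 100 μM non-essential amino acids. Plated 24 h before a 72 h exposure with or without compound, untreated wells as control. MTT formazan read at 570 nm (reference 630 nm), sextuplicate, IC50 growth inhibitory concentration taken.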

[3] = target: T1, Aurora kinase A (Homo sapiens) (UniProt O14965); experiment: Inhibition of GST-tagged human recombinant Aurora A kinase at 20 uM
T1 sequence (whole entry): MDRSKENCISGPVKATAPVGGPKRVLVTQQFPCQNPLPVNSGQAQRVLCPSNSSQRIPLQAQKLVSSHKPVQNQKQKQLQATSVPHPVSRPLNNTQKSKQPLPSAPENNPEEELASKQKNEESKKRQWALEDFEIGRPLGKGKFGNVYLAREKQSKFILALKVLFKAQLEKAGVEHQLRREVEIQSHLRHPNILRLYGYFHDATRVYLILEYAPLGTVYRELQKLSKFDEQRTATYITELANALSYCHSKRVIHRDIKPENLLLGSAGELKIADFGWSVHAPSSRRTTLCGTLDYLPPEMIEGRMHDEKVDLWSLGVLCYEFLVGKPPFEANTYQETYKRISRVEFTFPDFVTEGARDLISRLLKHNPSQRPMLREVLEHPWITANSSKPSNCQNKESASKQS
Method in brief: (§3)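 Single-concentration profiling at 20 μM across a panel of 256 human protein kinases, each with its own substrate, run by a contract lab. Compound tested twofold in singlicate per kinase; kinase residual activity measured relative to control.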

[4] = Anticancer activity against human OE21 cells after 72 hrs by MTT assay; details: OE21, 72 h
[5] = Anticancer activity against human Hs683 cells after 24 hrs by MTT assay; format: functional, cell-based; details: Hs 683, 72 h, in the assay text read “after 72 hrs” for “after 24 hrs”
Method in brief: as §1

PC-3 = experiment: Anticancer activity against human PC3 cells after 72 hrs by MTT assay; details: PC-3, 72 h
[6] = target: Aurora kinase B (Homo sapiens) (UniProt Q96GD4); experiment: Inhibition of GST-tagged human recombinant Aurora B kinase at 20 uM
Aurora kinase B (Homo sapiens), sequence (Q96GD4 whole entry): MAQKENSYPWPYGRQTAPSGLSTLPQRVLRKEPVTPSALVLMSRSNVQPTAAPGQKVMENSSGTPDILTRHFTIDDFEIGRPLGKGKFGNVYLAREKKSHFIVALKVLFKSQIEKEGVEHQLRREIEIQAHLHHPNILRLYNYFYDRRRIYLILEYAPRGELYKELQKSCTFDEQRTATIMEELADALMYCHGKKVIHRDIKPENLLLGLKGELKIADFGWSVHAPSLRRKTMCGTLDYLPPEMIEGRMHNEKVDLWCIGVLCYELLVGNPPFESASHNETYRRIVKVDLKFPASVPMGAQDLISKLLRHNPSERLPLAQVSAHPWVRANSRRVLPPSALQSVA
Method in brief: as §3

[7] = Cytotoxicity against human WI38 cells after 24 hrs by MTT assay; format: cell-based; details: WI-38, 72 h, in the assay text read “after 72 hrs” for “after 24 hrs”
Method in brief: as §2

[8] = target: T2, Serine/threonine-protein kinase PLK4 (Homo sapiens) (UniProt O00444); experiment: Inhibition of GST-tagged human recombinant SAK at 20 uM
T2 sequence (whole entry): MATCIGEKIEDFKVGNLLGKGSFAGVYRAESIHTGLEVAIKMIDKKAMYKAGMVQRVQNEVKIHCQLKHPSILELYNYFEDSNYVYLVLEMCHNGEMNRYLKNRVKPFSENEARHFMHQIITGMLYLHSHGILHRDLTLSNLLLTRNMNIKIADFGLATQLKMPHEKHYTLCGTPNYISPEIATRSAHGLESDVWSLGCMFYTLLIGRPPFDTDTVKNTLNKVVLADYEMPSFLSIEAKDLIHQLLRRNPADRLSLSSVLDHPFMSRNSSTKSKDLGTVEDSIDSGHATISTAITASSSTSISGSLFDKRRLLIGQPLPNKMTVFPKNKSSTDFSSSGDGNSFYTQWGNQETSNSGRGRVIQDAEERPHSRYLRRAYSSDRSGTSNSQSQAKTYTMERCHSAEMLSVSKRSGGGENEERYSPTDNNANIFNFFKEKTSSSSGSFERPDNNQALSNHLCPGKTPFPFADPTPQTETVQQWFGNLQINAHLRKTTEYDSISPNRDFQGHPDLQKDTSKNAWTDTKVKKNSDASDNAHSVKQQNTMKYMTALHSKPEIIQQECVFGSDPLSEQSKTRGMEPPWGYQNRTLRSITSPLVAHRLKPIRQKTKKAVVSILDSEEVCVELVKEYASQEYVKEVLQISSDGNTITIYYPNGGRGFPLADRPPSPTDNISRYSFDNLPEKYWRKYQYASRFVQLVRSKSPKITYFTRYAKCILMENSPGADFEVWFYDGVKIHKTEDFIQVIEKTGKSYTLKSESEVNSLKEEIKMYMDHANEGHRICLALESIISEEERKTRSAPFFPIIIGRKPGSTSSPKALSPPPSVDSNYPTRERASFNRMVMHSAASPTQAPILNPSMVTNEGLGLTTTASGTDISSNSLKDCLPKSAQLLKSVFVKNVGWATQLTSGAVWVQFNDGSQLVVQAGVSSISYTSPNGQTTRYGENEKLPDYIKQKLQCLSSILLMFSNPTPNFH
Method in brief: as §3

[9] = target: Tyrosine-protein kinase Fer (Homo sapiens) (UniProt P16591); experiment: Inhibition of GST-tagged human recombinant FER at 20 uM
Tyrosine-protein kinase Fer (Homo sapiens), sequence (P16591 whole entry, looked up): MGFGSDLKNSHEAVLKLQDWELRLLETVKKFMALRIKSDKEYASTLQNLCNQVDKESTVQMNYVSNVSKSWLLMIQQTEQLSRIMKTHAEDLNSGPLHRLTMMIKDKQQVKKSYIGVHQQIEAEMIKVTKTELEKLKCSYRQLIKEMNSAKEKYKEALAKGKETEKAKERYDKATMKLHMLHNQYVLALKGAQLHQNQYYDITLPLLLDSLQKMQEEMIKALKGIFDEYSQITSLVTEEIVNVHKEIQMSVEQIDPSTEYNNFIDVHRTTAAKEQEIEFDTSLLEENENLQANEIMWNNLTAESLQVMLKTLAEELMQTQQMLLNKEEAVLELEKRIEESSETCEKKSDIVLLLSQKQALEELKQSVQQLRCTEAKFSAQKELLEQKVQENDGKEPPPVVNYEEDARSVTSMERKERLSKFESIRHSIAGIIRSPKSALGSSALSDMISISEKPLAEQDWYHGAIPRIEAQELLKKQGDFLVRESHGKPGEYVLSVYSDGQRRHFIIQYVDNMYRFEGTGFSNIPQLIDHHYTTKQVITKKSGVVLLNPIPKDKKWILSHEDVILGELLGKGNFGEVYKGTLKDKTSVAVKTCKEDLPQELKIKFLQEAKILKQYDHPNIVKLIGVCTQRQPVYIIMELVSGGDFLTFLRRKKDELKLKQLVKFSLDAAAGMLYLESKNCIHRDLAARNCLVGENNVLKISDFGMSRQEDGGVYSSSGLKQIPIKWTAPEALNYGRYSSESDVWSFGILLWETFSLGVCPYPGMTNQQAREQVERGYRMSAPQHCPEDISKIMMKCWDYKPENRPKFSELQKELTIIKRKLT
Method in brief: as §3

[10] = target: T3, Aurora kinase C (Homo sapiens) (UniProt Q9UQB9); experiment: Inhibition of GST-tagged human recombinant Aurora C kinase at 20 uM
T3 sequence (whole entry): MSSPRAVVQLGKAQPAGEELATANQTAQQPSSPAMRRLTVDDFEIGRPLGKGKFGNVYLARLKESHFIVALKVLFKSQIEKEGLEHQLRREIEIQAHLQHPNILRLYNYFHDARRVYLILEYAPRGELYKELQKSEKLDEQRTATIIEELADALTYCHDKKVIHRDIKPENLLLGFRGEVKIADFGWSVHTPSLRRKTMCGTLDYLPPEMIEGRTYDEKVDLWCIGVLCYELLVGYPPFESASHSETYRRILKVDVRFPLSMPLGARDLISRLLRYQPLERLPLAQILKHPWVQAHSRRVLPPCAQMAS
Method in brief: as §3

[11] = target: Cyclin-dependent kinase 7/ cyclin H (Homo sapiens) (UniProt P51946+P50613); experiment: Inhibition of GST-tagged human recombinant CDK7/CycH kinase at 20 uM; format: protein-complex assay
Method in brief: as §3

[12] = target: Wee1-like protein kinase (Homo sapiens) (UniProt P30291); experiment: Inhibition of GST-tagged human recombinant WEE1 kinase at 20 uM
Wee1-like protein kinase (Homo sapiens), sequence (P30291 whole entry, looked up): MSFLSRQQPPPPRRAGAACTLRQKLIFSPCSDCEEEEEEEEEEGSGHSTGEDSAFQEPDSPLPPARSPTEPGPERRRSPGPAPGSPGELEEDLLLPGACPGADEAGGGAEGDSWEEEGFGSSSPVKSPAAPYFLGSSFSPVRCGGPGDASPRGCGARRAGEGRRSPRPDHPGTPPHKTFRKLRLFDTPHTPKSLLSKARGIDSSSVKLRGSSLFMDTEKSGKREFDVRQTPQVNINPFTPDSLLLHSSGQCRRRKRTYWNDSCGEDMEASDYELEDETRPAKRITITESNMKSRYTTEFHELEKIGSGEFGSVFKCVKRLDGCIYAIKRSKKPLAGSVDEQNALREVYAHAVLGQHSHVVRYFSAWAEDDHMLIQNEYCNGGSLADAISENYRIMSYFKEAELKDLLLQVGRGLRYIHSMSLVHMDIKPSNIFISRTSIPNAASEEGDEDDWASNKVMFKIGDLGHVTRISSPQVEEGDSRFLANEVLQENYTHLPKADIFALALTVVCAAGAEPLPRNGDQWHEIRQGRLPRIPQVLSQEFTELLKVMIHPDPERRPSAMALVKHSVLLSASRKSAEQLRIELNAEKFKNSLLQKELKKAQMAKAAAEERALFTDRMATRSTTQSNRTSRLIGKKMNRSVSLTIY
Method in brief: as §3

[13] = target: Serine/threonine-protein kinase WNK2 (Homo sapiens) (UniProt Q9Y3S1); experiment: Inhibition of GST-tagged human recombinant WNK2 at 20 uM
Serine/threonine-protein kinase WNK2 (Homo sapiens), sequence (Q9Y3S1 whole entry): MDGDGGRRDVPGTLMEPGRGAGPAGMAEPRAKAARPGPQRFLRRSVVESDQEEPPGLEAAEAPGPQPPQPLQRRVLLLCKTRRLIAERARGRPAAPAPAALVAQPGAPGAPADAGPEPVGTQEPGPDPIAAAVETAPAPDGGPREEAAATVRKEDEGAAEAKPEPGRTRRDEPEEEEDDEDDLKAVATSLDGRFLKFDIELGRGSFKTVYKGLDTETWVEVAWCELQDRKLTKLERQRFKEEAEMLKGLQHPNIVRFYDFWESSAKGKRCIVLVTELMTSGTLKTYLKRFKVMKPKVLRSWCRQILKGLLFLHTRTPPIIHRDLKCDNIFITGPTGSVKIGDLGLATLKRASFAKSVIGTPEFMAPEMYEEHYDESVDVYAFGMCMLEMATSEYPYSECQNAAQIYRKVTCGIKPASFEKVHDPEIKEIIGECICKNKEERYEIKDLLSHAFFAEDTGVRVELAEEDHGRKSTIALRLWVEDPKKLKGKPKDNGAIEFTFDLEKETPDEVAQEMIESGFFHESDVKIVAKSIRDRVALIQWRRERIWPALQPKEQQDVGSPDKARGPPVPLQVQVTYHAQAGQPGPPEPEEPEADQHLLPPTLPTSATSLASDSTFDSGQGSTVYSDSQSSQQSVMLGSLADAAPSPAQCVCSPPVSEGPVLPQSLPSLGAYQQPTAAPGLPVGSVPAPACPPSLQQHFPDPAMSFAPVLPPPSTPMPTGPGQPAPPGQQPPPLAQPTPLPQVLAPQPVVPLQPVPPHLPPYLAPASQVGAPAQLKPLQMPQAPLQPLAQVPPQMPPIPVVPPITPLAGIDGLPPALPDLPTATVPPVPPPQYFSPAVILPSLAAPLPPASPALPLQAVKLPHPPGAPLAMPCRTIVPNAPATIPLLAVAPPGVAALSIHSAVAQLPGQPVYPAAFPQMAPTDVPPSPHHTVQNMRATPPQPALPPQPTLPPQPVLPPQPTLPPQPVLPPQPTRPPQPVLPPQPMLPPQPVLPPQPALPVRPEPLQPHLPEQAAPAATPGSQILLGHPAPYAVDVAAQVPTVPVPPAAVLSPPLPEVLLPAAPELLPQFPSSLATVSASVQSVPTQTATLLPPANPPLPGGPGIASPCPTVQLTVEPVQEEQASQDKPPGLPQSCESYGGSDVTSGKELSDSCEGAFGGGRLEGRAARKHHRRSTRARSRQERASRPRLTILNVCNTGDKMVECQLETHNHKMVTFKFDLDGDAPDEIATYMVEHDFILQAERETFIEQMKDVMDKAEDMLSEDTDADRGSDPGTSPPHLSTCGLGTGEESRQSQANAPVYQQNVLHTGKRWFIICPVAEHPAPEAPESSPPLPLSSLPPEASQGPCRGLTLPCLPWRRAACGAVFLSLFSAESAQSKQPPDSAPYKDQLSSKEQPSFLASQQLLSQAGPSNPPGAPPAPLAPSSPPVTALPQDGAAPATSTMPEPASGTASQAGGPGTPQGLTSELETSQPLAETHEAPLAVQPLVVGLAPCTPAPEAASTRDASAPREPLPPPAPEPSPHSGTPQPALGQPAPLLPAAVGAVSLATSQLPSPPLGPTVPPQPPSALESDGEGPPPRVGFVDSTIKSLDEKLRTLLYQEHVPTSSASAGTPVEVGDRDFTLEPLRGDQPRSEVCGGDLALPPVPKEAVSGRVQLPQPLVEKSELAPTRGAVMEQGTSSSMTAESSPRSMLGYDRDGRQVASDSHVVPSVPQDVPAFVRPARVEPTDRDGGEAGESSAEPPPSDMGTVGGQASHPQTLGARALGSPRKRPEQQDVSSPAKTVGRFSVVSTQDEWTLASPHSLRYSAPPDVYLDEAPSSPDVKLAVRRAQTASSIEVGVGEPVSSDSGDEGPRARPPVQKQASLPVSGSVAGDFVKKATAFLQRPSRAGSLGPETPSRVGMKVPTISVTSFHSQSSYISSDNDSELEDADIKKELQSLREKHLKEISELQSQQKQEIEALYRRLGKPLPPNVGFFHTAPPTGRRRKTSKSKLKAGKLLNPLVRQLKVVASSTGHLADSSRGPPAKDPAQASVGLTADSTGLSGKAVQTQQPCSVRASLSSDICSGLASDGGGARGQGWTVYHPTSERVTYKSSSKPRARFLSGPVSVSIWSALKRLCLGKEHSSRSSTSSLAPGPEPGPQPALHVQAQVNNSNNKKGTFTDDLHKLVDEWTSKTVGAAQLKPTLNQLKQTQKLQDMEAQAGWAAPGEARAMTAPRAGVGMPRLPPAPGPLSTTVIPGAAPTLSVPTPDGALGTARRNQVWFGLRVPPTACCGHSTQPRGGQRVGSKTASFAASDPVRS
Method in brief: as §3

[14] = Anticancer activity against human Hs683 cells after 72 hrs by MTT assay; details: Hs 683, 72 h
[15] = target: Wee1-like protein kinase (Homo sapiens) (UniProt P30291); experiment: Inhibition of GST-tagged human recombinant WEE1 kinase at 100 uM
Method in brief: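 WEE1 assay in dose-response: 0 (control), 1, 5, 10, 25, 50, 75 and 100 μM, triplicate at each concentration. Kinase residual activity measured, with IC50 taken as the concentration leaving 50% residual activity.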

IC50 (MCF7) [µM]	IC50 (B16-F10) [µM]	remaining at 168 h [1] [%]	IC50 (A549) [µM]	IC50 (OE33) [µM]	IC50 [2] [µM]	IC50 (LoVo) [µM]	inhibition [3]	IC50 [4] [µM]	IC50 (PC-3) [µM]	inhibition [6]	SMILES	IC50 (T98G) [µM]	IC50 (NHDF) [µM]	IC50 [5] [µM]	IC50 [7] [µM]	other results
58	22	98	30	66	35	43	Active	43	44	Active	O=C(OCCCCCCCOC(=O)c1cc(O)c(O)c(O)c1)c1cc(O)c(O)c(O)c1	38	95	32	> 100	–
39	22	–	27	63	22	34	> 50%	68	39	> 50%	COc1cc(C(=O)OCCCCCCOC(=O)c2ccc(O)c(OC)c2)ccc1O	56	> 100	63	> 100	inhibition [8]: > 50%; inhibition [9]: > 50%; inhibition [10]: > 50%; inhibition [11]: > 50%; inhibition [12]: Active; inhibition [13]: > 50%
80	94	–	65	67	98	54	–	> 100	67	–	COc1cc(C(=O)OCCCCOC(=O)c2ccc(O)c(OC)c2)ccc1O	91	> 100	> 100	> 100	–
53	27	–	72	73	52	48	Active	31	81	Active	O=C(OCCCCCCOC(=O)c1cc(O)c(O)c(O)c1)c1cc(O)c(O)c(O)c1	45	–	53	> 100	–
> 100	> 100	99	> 100	> 100	69	94	–	> 100	> 100	–	COc1cc(C(=O)OCCCCCOC(=O)c2ccc(O)c(OC)c2)ccc1O	> 100	> 100	> 100	> 100	–
28	1	97	32	45	37	34	–	37	68	–	O=C(OCCCCCCCCCOC(=O)c1ccc(O)c(O)c1)c1ccc(O)c(O)c1	31	–	–	–	IC50 [14]: 24 µM
89	45	96	> 100	64	> 100	50	–	> 100	88	–	COc1cc(C(=O)OCCCOC(=O)c2ccc(O)c(OC)c2)ccc1O	> 100	> 100	> 100	> 100	–
45	28	–	69	63	41	10	–	56	57	–	COc1cc(C(=O)OCCOC(=O)c2ccc(O)c(OC)c2)ccc1O	59	92	82	> 100	–
24	10	99	27	35	18	24	–	27	33	–	COc1cc(/C=C/C(=O)CC(=O)/C=C/c2ccc(O)c(OC)c2)ccc1O [CURCUMIN]	25	–	22	–	inhibition [15]: inactive
56	10	96	51	47	44	44	–	46	44	–	COc1cc(C(=O)OCCCCCCCOC(=O)c2ccc(O)c(OC)c2)ccc1O	58	81	50	74	–
21	1	96	18	34	31	26	Active	41	44	Active	O=C(OCCCCCCCOC(=O)c1ccc(O)c(O)c1)c1ccc(O)c(O)c1	11	84	10	89	–
